How the values were obtained:
[1] = cited from earlier work
Bioavailability analysis = type: in vivo, Sprague-Dawley rat; conditions: for absolute bioavailability (FAB): AUCig × 100%/AUCiv; for relative bioavailability (FRB): oral, AUC chromium malate × 100%/AUC chromium picolinate
In short: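 AUCs came from compartment-model fits of serum Cr–time data in SD rats of each sex. Dosing was 20 μg Cr/kg bw by oral gavage or caudal-vein injection. Relative bioavailability = AUC of test compound ×100%/AUC of chromium picolinate, both oral. Absolute bioavailability = AUC intragastric ×100%/AUC IV.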

[2] = Tissue distribution of Cr; type: in vivo, Sprague-Dawley rat; conditions: oral gavage; for level of Cr in brain / level of Cr in heart / level of Cr in kidney / level of Cr in liver / level of Cr in lung / level of Cr in spleen: at 12 h
In short: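 Male and female SD rats were dosed by oral gavage and killed under anhydrous diethyl ether anaesthesia at 0.25–48 h postdose. Heart, liver, spleen, lung, kidneys and brain were collected, wet-digested as for serum, and Cr measured by simultaneous ICP-OES. Results given per g tissue.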

diabetic mice = conditions: cited from earlier work
[3] = cited from earlier work; remark: listed apart in the source
[4] = Pharmacokinetics of serum Cr after oral gavage; type: in vivo, Sprague-Dawley rat; conditions: for serum concentration of Cr: at 1.5 h
In short: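 SD rats (180 ± 10 g, male and female, 10/group) received 20 μg Cr/kg bw either by gavage after a 12 h fast or via the caudal vein. Blood was drawn retro-orbitally into heparinized tubes at 0–72 h, over 21 time points. Serum (10,000 g, 10 min, 4°C) was wet-digested, 0.1 mL in nitric/perchloric acid (1:4, v/v), and Cr read by simultaneous ICP-OES. Compartment model chosen by AIC and F-test.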

[5] = Faeces distribution of Cr; type: in vivo, Sprague-Dawley rat; conditions: oral gavage, 20 μg Cr/kg bw; for feces concentration of Cr: at 5 h
[6] = test system: rats with type 2 diabetes; conditions: cited from earlier work
[7] = cited from earlier work; remark: listed apart in the source
[8] = may be caused by the ligand (picolinate); cited from earlier work
[9] = cited from earlier work; remark: listed apart in the source
[10] = intraperitoneal administration, ref 32 (Kirman et al.); cited from earlier work

Structure (SMILES): O=C(O)CC(O)C(=O)O.O=C(O)CC(O)C(=O)O.O=C(O)CC(O)C(=O)O.[Cr].[Cr] (stereo not drawn) [Chromium malate, chromium malate]
- 90-day repeated dose oral toxicity and reproductive toxicity [1]: no remarkable influence
- absolute bioavailability (FAB) (Bioavailability analysis; female rats): 113.28% ± 1.72%
- relative bioavailability (FRB) (Bioavailability analysis; female rats): 105.28% ± 1.62%
- absolute bioavailability (FAB) (Bioavailability analysis; male rats): 111.80% ± 1.81%
- relative bioavailability (FRB) (Bioavailability analysis; male rats): 115.73% ± 2.03%
- level of Cr in brain ([2]; female rats): 0.6 µg/g
- level of Cr in heart ([2]; female rats): 0.50 µg/g
- level of Cr in kidney ([2]; female rats): 0.78 µg/g
- level of Cr in liver ([2]; female rats): 0.60 µg/g
- level of Cr in lung ([2]; female rats): 0.49 µg/g
- level of Cr in spleen ([2]; female rats): 0.40 µg/g
- tissue distribution of Cr in comparison with control (male and female) groups ([2]; male and female rats): no notable change
- level of Cr in brain ([2]; male rats): 0.67 µg/g
- level of Cr in heart ([2]; male rats): 0.52 µg/g
- level of Cr in kidney ([2]; male rats): 0.84 µg/g
- level of Cr in liver ([2]; male rats): 0.61 µg/g
- level of Cr in lung ([2]; male rats): 0.52 µg/g
- level of Cr in spleen ([2]; male rats): 0.40 µg/g
- blood glucose level (diabetic mice): could improve blood glucose level
- toxicity in the acute toxicity study and subacute toxicity study [3]: nontoxic
- Tmax of serum concentration of Cr ([4]; 20 μg Cr/kg bw, sex not split): 1.5 h
- serum concentration of Cr ([4]; female rats, 20 μg Cr/kg bw): 4760 ± 550 ng/mL
- serum concentration of Cr ([4]; male rats, 20 μg Cr/kg bw): 4630 ± 370 ng/mL
- AUC0→∞ compared with chromium picolinate ([4]; male rats, P ≤ 0.05): higher
- MRT compared with chromium picolinate group ([4]; rats of the same sex, P < 0.05): significantly higher
- feces concentration of Cr ([5]; female rats): 0.47 ± 0.04 µg/g
- feces concentration of Cr ([5]; male rats): 0.50 ± 0.06 µg/g
- feces concentration of Cr in comparison with chromium picolinate group ([5]; same gender rats): no notable change
- FBG level and insulin resistance [6]: could improve FBG level and insulin resistance
- oxidative DNA damage [7]: no oxidative DNA damage

Structure (SMILES): O=C([O-])c1ccccn1.O=C([O-])c1ccccn1.O=C([O-])c1ccccn1.[Cr+3] [Chromium picolinate, chromium picolinate]
- genotoxicity, cytotoxicity, and tumorigenesis [8]: had shown the genotoxicity, cytotoxicity, and tumorigenesis

Structure (SMILES): O=C([O-])c1cccnc1.O=C([O-])c1cccnc1.O=C([O-])c1cccnc1.[Cr+3] [chromium nicotinate]
- solubility [9]: poor solubility

Structure (SMILES): [Cl][Cr]([Cl])[Cl] [chromium trichloride]
- order of chromium level in mouse organs [10]: liver > kidney > pancreas > spleen > testes > lungs > heart > brain

Reference: article PMC6044135 (Indian Journal of Pharmacology, 2018)
